Measurements from different studies.
Compare with care: the assays were run in different laboratories.
CDK14 with cyclin Y: Cyclin-dependent kinase 14, with cyclin Y (CDK14, Homo sapiens, UniProt O94921)
CDK14: Cyclin-dependent kinase 14 (CDK14, Homo sapiens, UniProt O94921)

| SMILES | target | test | conditions | measurement | value |
| --- | --- | --- | --- | --- | --- |
| Cc1ccc(C(=O)NCc2ccsc2)cc1C#Cc1cn(C(C)C)c2ncnc(N)c12 | CDK14 with cyclin Y | enzyme activity, inhibitor | 1 µM | activity vs control | 92% |
| Nc1ncnc2occ(-c3ccc(NC(=O)Nc4cc(C(F)(F)F)ccc4F)cc3)c12 | CDK14 | cell-free assay, inhibitor | 20 µM | remaining signal | 0.1% |
| Cn1nc(C(F)(F)F)cc1-c1cnc(N2CCc3cc(S(=O)(=O)Nc4c(F)cc(Cl)cc4F)cc(N4CCCC4=O)c32)nc1 | CDK14 | cell-free assay, competition with immobilised ligand | 1 µM | remaining binding | 100% |
| Fc1cccc(-n2cnc3c(NCc4nc5c(F)c(F)ccc5[nH]4)nc(N4CCOCC4)nc32)c1 | CDK14 | binding, competition with immobilised ligand | 10 µM | binding vs control | 55% |
| CN1CC(Oc2cnc(C#N)cc2-c2ccn3nc(NC(=O)C4CC4)cc3c2)C1 | CDK14 with cyclin Y | enzyme activity, inhibitor | 1 µM | inhibition | -11% |
| Cc1ccc(C(=O)Nc2ccc(CN3CCN(C)CC3)c(C(F)(F)F)c2)cc1C#Cc1cnc2cccnn12 | CDK14 | enzyme activity, inhibitor | 23.5 nM | remaining activity | 68% |
| CCC(=N\O)/C(C)=C/c1ccc(F)cc1 | CDK14 | cell-free assay, competition with immobilised ligand | 1 µM | remaining binding | 91% |
| O=C(Nc1cnn(-c2csc(C(=O)NC3COC3)c2)c1)Nc1ccccc1Cl | CDK14 | enzyme activity, inhibitor | 5 µM | remaining activity | 107% |
| COc1cc(Cl)c(C(=O)N[C@@H](CN[C@H]2CC[C@@H](N)CC2)Cc2ccc(C#N)cc2)cc1-c1ccc(CN[C@H](C)c2ccc(C)cc2)o1 | CDK14 with cyclin Y | enzyme activity, inhibitor | 1 µM | remaining activity | 99% |
| O=[N+]([O-])c1cccc2[nH]c(CNc3nc(N4CCOCC4)nc4c3ncn4-c3ccsc3)nc12 | CDK14 | binding, competition with immobilised ligand | 10 µM | binding vs control | 40% |
| Cc1sc(C(=O)NC2COC2)cc1-n1cc(NC(=O)Nc2c(F)cccc2Cl)cn1 | CDK14 | enzyme activity, inhibitor | 10 µM | remaining activity | 100% |
| CC1CCCN1c1nccc(-c2cnn3ncccc23)n1 (stereo not drawn) | CDK14 | binding | 1 µM | remaining binding | 100% |
